Results reported in publication PMC4657471 (Pest Management Science, 2014).
Like-named read-outs stand apart in the source and are kept apart here.

Assays:
[1] = tested on: endogenously expressed insect nAChRs; assay: Whole-cell voltage clamp electrophysiology on isolated neurons; type: cell-based, Spodoptera frugiperda; settings: for relative agonist efficacy: relative to the amplitude elicited by 1 mM of acetylcholine, holding potential −70 mV
[2] = tested on: rat; assay: Acute dermal toxicity; type: in vivo; settings: technical flupyradifurone
[3] = tested on: rat; assay: Acute inhalation toxicity; type: in vivo; settings: technical flupyradifurone
[4] = Skin irritation; settings: technical flupyradifurone
[5] = Eye irritation; settings: technical flupyradifurone
[6] = Mutagenicity; settings: technical flupyradifurone
[7] = Carcinogenicity; settings: technical flupyradifurone
[8] = Reproductive and developmental toxicity; settings: technical flupyradifurone
[9] = Fish acute toxicity; settings: rainbow trout, in vivo
[10] = Aquatic invertebrate acute toxicity; settings: Daphnia, in vivo
[11] = Aquatic plant toxicity; settings: algae, in vivo
[12] = tested on: Earthworm (Eisenia); assay: Earthworm 14 day toxicity; type: in vivo
[13] = tested on: Honey bee; assay: Honey bee acute contact toxicity; type: in vivo; settings: technical flupyradifurone
[14] = tested on: Honey bee; assay: Honey bee acute oral toxicity; type: in vivo; settings: technical flupyradifurone
[15] = tested on: Honey bee; assay: Honey bee foliage residue test; type: in vivo; settings: at 205 g ha^−1
[16] = tested on: Honey bee; assay: Honey bee long-term field studies in oilseed rape; type: in vivo; settings: 205 g AI ha^−1 in oilseed rape, full bloom and bees actively foraging
[17] = tested on: Bumblebee; assay: Bumblebee acute contact toxicity; type: in vivo; settings: technical flupyradifurone
[18] = tested on: Bemisia tabaci; assay: Whitefly adult leaf-dip bioassay; type: in vivo; settings: for mortality at 16 µg/mL: Bemisia tabaci
Outline: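 Adult B. tabaci, including neonicotinoid-resistant biotype B (Unai, Brazil, 2009). Cotton leaf discs (3.5 cm) were dipped 5 s in solutions made up in 0.02% Triton X-100, with diluent alone for controls. Discs were air-dried and laid on 12 g L−1 agar under ventilated lids. Three replicates per concentration, 20–30 females each, held at 22–24 °C; adult mortality scored after 72 h.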

[19] = tested on: Myzus persicae; assay: Speed of action: suppression of aphid honeydew excretion on oilseed rape; type: in vivo; settings: SL200, 75 g AI ha^−1 foliar on oilseed rape
Outline: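 Susceptible M. persicae (strain NS): 100 aphids per plant on the abaxial leaf side of […] oilseed rape (six leaves). Sprayed 50 cm above the canopy with a track sprayer at 75 g AI ha−1 SL200 in 300 L ha−1 water; water controls; two replicates; 22 °C, 60–70% RH. Filter papers under the leaves were changed every 30 min up to 240 min and stained with ninhydrin; honeydew spot area was expressed as suppression relative to preapplication.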

[20] = tested on: lettuce aphids (Nasonovia ribisnigri); assay: Field trials against lettuce aphids; type: in vivo; settings: seven lettuce field trials, foliar spray, rate g ha^−1: flupyradifurone 125, pymetrozine 200, thiacloprid 96, spirotetramat 75; for Efficacy (%) 6–10 DAA: 6–10 days after application; for Efficacy (%) 13–15 DAA: 13–15 days after application
Outline: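 Seven lettuce field trials in the EU maritime zone, each including commercial formulated standard insecticides for comparison. Treatments were replicated 3–4 times per trial, with aphid infestations above economic threshold levels. Efficacy was assessed at various intervals after spraying by scoring surviving aphids.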

[21] = tested on: B. tabaci CYP6CM1; assay: Metabolism of insecticides by recombinant CYP6CM1 microsomes; type: in vitro ADME, Bemisia tabaci; settings: 20 µM insecticide; 4 h at 30 °C; NADPH-regenerating system; UPLC-MS
Outline: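 B. tabaci CYP6CM1 and Drosophila NADPH CPR were baculovirus-expressed in Sf9 cells and run as microsomes (0.2 mg mL−1 total protein) in 0.1 M K-phosphate. Regenerating system: 1.3 mM NADP+, 3.3 mM glucose-6-phosphate, 3.3 mM MgCl2, 0.4 U mL−1 G6PDH. Insecticide 20 µM, 30 °C, 4 h, triplicates, no-NADPH control. Quenched with acetonitrile (50% final), centrifuged, parent loss measured by UPLC–MS/MS in positive ion mode.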

[22] = tested on: tomato plants (Solanum lycopersicum L.); assay: Plant uptake and translocation by phosphor imaging; settings: [14C]-labelled, SL200; tomato plants harvested 1 day after soil drench
Outline: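 Test compound was [pyridinylmethyl-14C]-labelled in SL200 and drenched at 24 mg AI plant−1 onto 21-day-old tomato in 5 L pots of sandy loam at 80–90% water-holding capacity. Plants were kept at 21/16 °C day/night with 14 h light and 60–70% RH. Shoots were cut at the soil surface, pressed, dried 24 h at 50 °C and exposed 6 days to phosphor imaging plates.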

O=C1C=C(N(Cc2ccc(Cl)nc2)CC(F)F)CO1 [Flupyradifurone, 4-{[(6-Chloropyridine-3-yl)methyl] (2,2-difluoroethyl)amino}furan-2 (5H)-one]
type of action on nAChRs ([1]; isolated S. frugiperda neurons): partial agonist
relative agonist efficacy [1]: 0.56
Acute dermal toxicity, rat LD50 [2]: >2000 mg kg^−1 body weight
Acute inhalation toxicity, rat LC50 [3]: >4671 mg m^−3
Skin irritation [4]: Non-irritant
Eye irritation [5]: Non-irritant
Mutagenicity [6]: Not a mutagen
Carcinogenicity [7]: Not a carcinogen
Reproductive and developmental toxicity [8]: No concern
LC50 [9]: > 74.2 µg/mL
EC50 [10]: > 77.6 µg/mL
EC50 [11]: > 80 µg/mL
Earthworm (Eisenia) 14 day LC50 [12]: 193 mg kg^−1 dry weight soil
Honey bee acute contact LD50 [13]: >100 µg bee^−1
Honey bee acute oral LD50 [14]: 1200 ng bee^−1
Honey bee foliage residue [15]: No effects at 205 g ha^−1
Honey bee long-term field studies [16]: No adverse effects
Bumblebee acute contact LD50 [17]: >100 µg bee^−1
mortality at 16 µg/mL ([18]; read-out: adult mortality): 50%
mortality at 16 µg/mL ([18]; read-out: nymph mortality): 100%
time to feeding (honeydew excretion) stop after spray application ([19]; aphids on abaxial leaf side): ≤ 2 h
aphid mortality two days after application ([19]; data not shown): all aphids were dead
Efficacy (%) 6–10 DAA [20]: 96%
Efficacy (%) 13–15 DAA [20]: 83%
degradation of parent compound by CYP6CM1 microsomes [21]: not depleted at all
root uptake and distribution after drench application [22]: fast root uptake

O=[N+]([O-])NC1=NCCN1Cc1ccc(Cl)nc1 [Imidacloprid, imidacloprid, reference compound]
relative agonist efficacy [1]: 0.15
response of adult females ([18]; B. tabaci B-type strain (Unai, Brazil), concentrations of 1000 mg L^−1): do not respond at all
degradation of parent compound by CYP6CM1 microsomes [21]: 23 ± 1%

CC1=NNC(=O)N(/N=C/c2cccnc2)C1 [Pymetrozine, pymetrozine]
Efficacy (%) 6–10 DAA [20]: 79%
Efficacy (%) 13–15 DAA [20]: 57%
degradation of parent compound by CYP6CM1 microsomes [21]: 70 ± 6%

CCOC(=O)OC1=C(c2cc(C)ccc2C)C(=O)N[C@]12CC[C@@H](OC)CC2 [Spirotetramat, spirotetramat]
Efficacy (%) 6–10 DAA [20]: 90%
Efficacy (%) 13–15 DAA [20]: 98%
degradation of parent compound by CYP6CM1 microsomes [21]: not depleted at all

N#C/N=C1\SCCN1Cc1ccc(Cl)nc1 [Thiacloprid, thiacloprid]
Efficacy (%) 6–10 DAA [20]: 88%
Efficacy (%) 13–15 DAA [20]: 72%

CC(c1ccc(C(F)(F)F)nc1)S(C)(=O)=NC#N (centres unmarked) [sulfoxaflor]
degradation of parent compound by CYP6CM1 microsomes [21]: not depleted at all
